22 molecules from ChEMBL document CHEMBL5029184, “Colloidal Aggregators in Biochemical SARS-CoV-2 Repurposing Screens” (J Med Chem, 2021) can be followed below.

pIC50: −log10 of the molar value. A value given as a limit tells only on which side of the number the result lay.

The species named for assay [1] is Sus scrofa. The experiment in a line: Inhibition of porcine heart malate dehydrogenase assessed as critical aggregation concentration preincubated for 5 min followed by nicotinamide adenine dinucleotide addition and monitered for 90 sec by spectrophotometric method. Type of assay: tissue-based.
The species named for assay [2] is Sus scrofa. The experiment in a line: Inhibition of porcine heart malate dehydrogenase assessed as reduction in enzyme inhibition at 3 times IC50 preincubated for 5 min followed by nicotinamide adenine dinucleotide addition and monitered for 90 sec in presence of 0.01% Triton-X100 by spectrophotometric method relative to control. Type of assay: tissue-based. Also on record: scale not given: the % may be the effect or the level left. The gist of the method:
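After a 5 min room-temperature incubation, the rate was read over 90 s and compared with the negative control. The value is the percent change in inhibition with detergent; triplicate.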

In assay [3] the target is T1, Angiotensin-converting enzyme 2 (Homo sapiens, UniProt Q9BYF1). The experiment in a line: Inhibition of recombinant human ACE2 using MCA-Tyr-Val-Ala-Asp-Ala-Pro-Lys(DNP)-OH as substrate preincubated for 15 mins followed by substrate addition and measured upto 15 mins by fluorescence assay.
T1 sequence (Q9BYF1 whole entry): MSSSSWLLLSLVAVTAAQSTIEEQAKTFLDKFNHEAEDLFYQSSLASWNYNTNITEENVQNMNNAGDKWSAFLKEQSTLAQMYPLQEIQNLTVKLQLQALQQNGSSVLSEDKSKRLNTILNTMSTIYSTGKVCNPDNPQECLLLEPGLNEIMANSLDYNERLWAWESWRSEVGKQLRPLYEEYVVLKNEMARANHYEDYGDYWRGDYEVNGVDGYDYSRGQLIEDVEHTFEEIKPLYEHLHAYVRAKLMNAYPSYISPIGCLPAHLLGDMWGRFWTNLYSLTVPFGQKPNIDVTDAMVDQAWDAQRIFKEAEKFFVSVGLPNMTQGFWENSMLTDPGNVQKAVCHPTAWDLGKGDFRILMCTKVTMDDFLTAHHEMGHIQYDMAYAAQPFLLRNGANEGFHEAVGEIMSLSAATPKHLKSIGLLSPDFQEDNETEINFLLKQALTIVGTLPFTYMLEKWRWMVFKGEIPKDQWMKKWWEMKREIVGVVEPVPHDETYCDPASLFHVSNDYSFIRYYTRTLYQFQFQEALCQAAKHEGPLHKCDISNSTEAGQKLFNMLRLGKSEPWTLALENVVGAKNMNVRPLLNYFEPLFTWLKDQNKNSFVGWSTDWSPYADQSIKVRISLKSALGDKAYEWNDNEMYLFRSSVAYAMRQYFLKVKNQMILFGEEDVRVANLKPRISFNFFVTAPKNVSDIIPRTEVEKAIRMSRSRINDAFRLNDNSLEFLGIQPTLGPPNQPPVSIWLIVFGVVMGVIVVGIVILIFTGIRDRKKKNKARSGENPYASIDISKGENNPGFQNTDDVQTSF
A short description of assay [4]: Inhibition of porcine heart malate dehydrogenase preincubated for 5 min followed by nicotinamide adenine dinucleotide addition and monitered for 90 sec by spectrophotometric method. The format is tissue-based, Sus scrofa. In short, it runs like this:
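Porcine heart MDH was used at 2 nM final in 50 mM KPi pH 7 at room temperature. Compound was added from 100× DMSO stock (1% DMSO final) and incubated 5 min. Reactions were followed 90 s spectrophotometrically, with initial rates divided by the negative-control rate. Concentration–response used three replicates per concentration to give IC50 and Hill slope.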

Assay [5] in a line: Inhibition of SARS CoV2 C-terminal His6-tagged 3CL protease (3264 to 3569 residues) expressed in Escherichia coli BL21 DE3 using rr-K(MCA)-ATLQAIAS-K(DNP)-COOH preincubated for 1 hr followed by substrate addition and measured after 1 hr in presence of 0.05% Tween-20. More on the design: species or system Severe acute respiratory syndrome coronavirus 2. In short, it runs like this: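 Purified recombinant 3CL-Pro at 50 nM final with quenched fluorogenic peptide at 10 μM final (KM), in 20 mM Tris, 150 mM NaCl, 1 mM EDTA, 1 mM DTT, 0.05% Tween-20, pH 7.4. Drug and enzyme were preincubated 1 h at 37 °C, then substrate was added and fluorescence followed 1 h.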

The nature of assay [6]: Inhibition of SARS-Cov2 N-terminal full-length MBP-tagged 3CL protease expressed in Escherichia coli using DABCYL-KTSAVLQSGFRKME-EDANS as substrate preincubated for 30 mins followed by substrate addition and measured after 3 hrs by fluorescence assay. More on the design: species or system Severe acute respiratory syndrome coronavirus 2.
Assay [7] can be described thus: Inhibition of SARS-COV2 N-terminal MBP-tagged 3CL protease using DABCYL-KTSAVLQSGFRKME-EDANS as substrate measured upto 30 mins by FRET assay. More on the design: species or system Severe acute respiratory syndrome coronavirus 2.
In assay [8] the target is T1, Angiotensin-converting enzyme 2. Briefly: Inhibition of recombinant SARS-COV2 His-tagged S-RBD binding to recombinant human ACE2 expressed in HEK293T cells incubated for 0.5 hrs by alpha screen assay. The format is cell-based.
Assay [9] in a line: Inhibition of SARS-COV2 main protease. More on the design: species or system Severe acute respiratory syndrome coronavirus 2.

Regarding `C[C@@H](NCCCc1cccc(C(F)(F)F)c1)c1cccc2ccccc12`, the CAC in the assay listed under Sus scrofa [1] turned out to be 53 µM. The Activity in the assay listed under Sus scrofa [2] worked out at 81%. Moreover, the pIC50 is 4.55 in [3] and 4.13 in [4].

For `COc1ccc(-c2ccc3cc(C(=O)O)ccc3c2)cc1C12CC3CC(CC(C3)C1)C2`, in the assay filed under Sus scrofa [1], the CAC came to 9.2 µM. Also, in the assay filed under Sus scrofa [2], the Activity was found to be 77%. This molecule had a pIC50 in assay [4] of 4.85.

With `O=C(O)c1cccc(CN2C(=O)/C(=C(\c3ccccc3)c3ccc(Cl)cc3)c3ccccc32)c1`, in the assay filed under Sus scrofa [1], the CAC stood at 49 µM. Moreover, the Activity in the assay listed under Sus scrofa [2] is 22%. Moreover, the pIC50 in assay [5] was < 3.70; in assay [4], 4.62; in [6], 4.45.

Regarding `C/C(=C\c1ccc(C(=O)O)cc1)c1ccc2c(c1)C(C)(C)CCC2(C)C`, the CAC in the assay filed under Sus scrofa [1] amounted to 5.2 µM. Besides, in the assay listed under Sus scrofa [2], the Activity was determined as 83%. Further, the pIC50 in assay [5] was < 3.70; in [4], 5.36; in [6] it was 4.45.

Take `O=C(O)c1ccc(N2C(=O)/C(=C\c3ccc(-c4ccc([N+](=O)[O-])cc4)o3)C=C2c2ccccc2)cc1`: the CAC in the assay filed under Sus scrofa [1] was 6.2 µM. In addition, the Activity in the assay listed under Sus scrofa [2] is 75%. The pIC50 is 4.00 in assay [5], 4.74 in assay [7] and 6.44 in assay [4].

`CC(C)=CC[C@@H](O)C1=CC(=O)c2c(O)ccc(O)c2C1=O`: the CAC in the assay listed under Sus scrofa [1] is 7.7 µM. The Activity in the assay listed under Sus scrofa [2] is 92%.

`Cc1c(-c2ccc(O)cc2)n(Cc2ccc(OCCN3CCCCCC3)cc2)c2ccc(O)cc12`: in the assay filed under Sus scrofa [2], the Activity worked out at 70%.

As for `O=C1c2c(O)cccc2Cc2cccc(O)c21` [ANTHRALIN], the CAC in the assay filed under Sus scrofa [1] was 4.5 µM. Also, the Activity in the assay listed under Sus scrofa [2] worked out at 93%. The molecule also showed a pIC50 in assay [4] of 5.60.

In turn, `c1ccc(-c2ccc(C(c3ccccc3)n3ccnc3)cc2)cc1` (stereo unspecified) [BIFONAZOLE] showed a pIC50 in [4] of 4.77.

On to `CC(C)(C)[C@H]1CC[C@H](CC2=C(O)C(=O)c3ccccc3C2=O)CC1` [BUPARVAQUONE], for which the CAC in the assay filed under Sus scrofa [1] is 32 µM. For the same molecule, in the assay filed under Sus scrofa [2], the Activity was 90%. In [4], the pIC50 was 5.09.

Turning to `Oc1c(I)cc(Cl)c2cccnc12` [CLIOQUINOL], the Activity in the assay filed under Sus scrofa [2] was 57%. This molecule also showed a pIC50 in assay [4] of 5.37.

Turning to `COc1c2ccc(-c3ccccc3)oc-2cc(=O)c1C` [DRACORHODIN], the CAC in the assay listed under Sus scrofa [1] was 22 µM. For the same molecule, the Activity in the assay filed under Sus scrofa [2] amounted to 86%. The pIC50 in assay [4] was 5.11.

With `Cc1cc(O)c2c(c1)C(=O)c1cc(O)cc(O)c1C2=O` [EMODIN], in the assay filed under Sus scrofa [1], the CAC amounted to 6 µM. This molecule gave a pIC50 in [4] of 4.90.

On to `Cc1cc(-c2ccc(/N=N/c3ccc4c(S(=O)(=O)O)cc(S(=O)(=O)O)c(N)c4c3O)c(C)c2)ccc1/N=N/c1ccc2c(S(=O)(=O)O)cc(S(=O)(=O)O)c(N)c2c1O` [EVANS BLUE], for which, in the assay listed under Sus scrofa [2], the Activity was 64%. This molecule also showed a pIC50 in assay [4] of 8.00.

As to `Cc1cc2c(C(C)C)c(O)c(O)c(C=O)c2c(O)c1-c1c(C)cc2c(C(C)C)c(O)c(O)c(C=O)c2c1O` [GOSSYPOL], the CAC in the assay filed under Sus scrofa [1] was 34 µM. For the same molecule, the Activity in the assay listed under Sus scrofa [2] came to 92%. In addition, the pIC50 is < 3.70 in assay [5], 6.09 in assay [4] and 4.40 in assay [6].

For the molecule `O=C1C=C2CC3(O)COc4c(ccc(O)c4O)C3=C2C=C1O` (stereo unspecified) [HEMATEIN], the CAC in the assay listed under Sus scrofa [1] is 123 µM. For the same molecule, the Activity in the assay filed under Sus scrofa [2] stood at 24%. The results for the pIC50 in assay [5], in [8] and in assay [4] were < 3.70, 5.00 and 5.12, respectively.

As for `Cc1cc(O)c2c(=O)c3c(O)cc(O)c4c5c(O)cc(O)c6c(=O)c7c(O)cc(C)c8c1c2c(c34)c(c78)c65` [HYPERICIN], in the assay listed under Sus scrofa [1], the CAC was determined as 0.3 µM. Also, the Activity in the assay listed under Sus scrofa [2] came out at 83%. Besides, the pIC50 in assay [9] was 4.71; in assay [4], 6.82.

Take `COC(=O)C1=C(C)NC(C)=C(C(=O)OC(C)(C)CN(C)CCC(c2ccccc2)c2ccccc2)C1c1cccc([N+](=O)[O-])c1` (stereo unspecified) [LERCANIDIPINE]: the CAC in the assay listed under Sus scrofa [1] amounted to 4 µM. The Activity in the assay listed under Sus scrofa [2] is 95%. Further, the negative logarithm of the IC50 (pIC50) was < 3.70 in assay [5] and 5.66 in assay [4].

Take `COC(=O)C1=C(C)NC(C)=C(C(=O)OCCN2CCN(C(c3ccccc3)c3ccccc3)CC2)C1c1cccc([N+](=O)[O-])c1` (stereo unspecified) [MANIDIPINE 6300]: in the assay listed under Sus scrofa [1], the CAC was 2.8 µM. Further, the Activity in the assay listed under Sus scrofa [2] came to 92%. Moreover, the pIC50 is < 4.00 in [5] and 5.70 in [4].

As for `O=c1c(O)c(-c2cc(O)c(O)c(O)c2)oc2cc(O)cc(O)c12` [MYRICETIN], the CAC in the assay listed under Sus scrofa [1] is 7.4 µM. For the same molecule, the negative-log IC50 (pIC50) in assay [8] is 5.00.

As for `Brc1c(Br)c(Br)c2[nH]nnc2c1Br` [TETRABROMOBENZOTRIAZOLE], in the assay filed under Sus scrofa [2], the Activity came to 61%. Further, the pIC50 in [7] was 5.40; in [4], 4.84.

Consider `Cc1c(C)c2c(c(C)c1O)CCC(C)(CCCC(C)CCCC(C)CCCC(C)C)O2` (stereo not drawn) [alpha-TOCHOPHEROL], for which the CAC in the assay listed under Sus scrofa [1] stood at 1.5 µM. The Activity in the assay listed under Sus scrofa [2] was found to be 69%. Moreover, the pIC50 in assay [4] is 7.10.
